Experiment [1] deals with HepG2. The experiment in a line: Cytotoxicity against human HepG2 cells after 48 hrs by MTT assay. It is filed as functional, cell-based. The conditions noted are these: HepG2, 48 h. The gist of the method: (§1)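 MTT assay. Cells kept in DMEM with 10% FBS. HepG2 seeded at 1 × 10^4 cells/well; A549, PC-3M and MKN45 at 1.6 × 10^4 cells/well. Attachment 24 h at 37 °C. Compounds diluted in medium from 10 mM DMSO stocks; 0.1% DMSO served as negative control. Exposure 48 h at 37 °C, then MTT for 3 h. Formazan dissolved in DMSO and read at 570 nm. IC50 from a concentration series; mean of three independent experiments.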

The test system of experiment [2] is A549. The experiment in a line: Cytotoxicity against human A549 cells after 48 hrs by MTT assay. It is filed as functional, cell-based. To be noted: A549, 48 h. Summed up:
as §1

Experiment [3] in a line: Cytotoxicity against human PC3M cells after 48 hrs by MTT assay. The format is functional, cell-based. The conditions noted are these: PC-3M. Summed up: as §1
Experiment [4] deals with MKN-45. Briefly: Cytotoxicity against human MKN45 cells after 48 hrs by MTT assay. It is filed as functional, cell-based. The conditions noted are these: MKN-45, 48 h. Summed up:
as §1

Experiment [5] deals with Pyricularia grisea. Briefly: Growth inhibition of Phyricularia oryzae Cav. at 150 mg/mL after 48 hrs by mycelium growth rate method. The format is functional. To be noted: read-out: GI. Also noted: dose or concentration left out as unconfirmed.

37 compounds from ChEMBL document CHEMBL2040798, “One-pot synthesis of novel isoindoline-1,3-dione derivatives bearing 1,2,4-triazole moiety and their preliminary biological evaluation” (Eur J Med Chem, 2012) can be followed below.

pIC50: −log10 of the molar value.

On to `C#CCSc1nnc(-c2cc(OC)c(OC)c(OC)c2)n1N1C(=O)c2ccccc2C1=O`, for which the pIC50 in experiment [1], in experiment [2], in experiment [3] and in experiment [4] was under 3.70 throughout. For the same compound, the inhibition of growth in experiment [5] is under 50%.

`Cc1nnc(SCC(=O)c2ccc(Cl)cc2)n1N1C(=O)c2ccccc2C1=O`: the pIC50 in experiment [1], in experiment [2], in experiment [3] and in experiment [4] was under 3.70 in each case. For the same compound, in experiment [5], the inhibition of growth was at least 60%.

For the compound `Cc1nnc(SCC(=O)c2ccccc2)n1N1C(=O)c2ccccc2C1=O`, the pIC50 in experiment [1], in experiment [2], in experiment [3] and in experiment [4] was under 3.70 in each case. The inhibition of growth in experiment [5] was under 50%.

Regarding `Cc1nnc(SCc2ccccc2)n1N1C(=O)c2ccccc2C1=O`, the pIC50 in experiment [1], in experiment [2], in experiment [3] and in experiment [4] was under 3.70 throughout. Also, the inhibition of growth in experiment [5] is under 50%.

Consider `CCc1nnc(SCc2ccccc2)n1N1C(=O)c2ccccc2C1=O`, for which the pIC50 in experiment [1], in experiment [2], in experiment [3] and in experiment [4] was under 3.70 in each case. For the same compound, in experiment [5], the inhibition of growth was at least 50%.

As for `COc1cc(-c2nnc(SCc3ccccc3)n2N2C(=O)c3ccccc3C2=O)cc(OC)c1OC`, the pIC50 in experiment [1], in experiment [2], in experiment [3] and in experiment [4] was under 3.70 throughout. In addition, the inhibition of growth in experiment [5] was under 50%.

As to `O=c1[nH]cc(F)c(=O)[nH]1` [FLUOROURACIL], the pIC50 is 4.65 in experiment [3] and 4.38 in experiment [4].

As for `COc1cc(-c2nnc(SCC(=O)c3ccccc3)n2N2C(=O)c3ccccc3C2=O)cc(OC)c1OC`, the negative logarithm of the IC50 (pIC50) in experiment [1] is 3.77; in experiment [2], under 3.70; in experiment [3], under 3.70; in experiment [4], under 3.70. Moreover, the inhibition of growth in experiment [5] is at least 60%.

As for `C=CCSc1nnc(CCC)n1N1C(=O)c2ccccc2C1=O`, the pIC50 in experiment [1], in experiment [2], in experiment [3] and in experiment [4] was under 3.70 throughout. Moreover, in experiment [5], the inhibition of growth is under 50%.

With `CCOC(=O)CSc1nnc(C)n1N1C(=O)c2ccccc2C1=O`, the pIC50 in experiment [1], in experiment [2], in experiment [3] and in experiment [4] was under 3.70 in each case. Further, the inhibition of growth in experiment [5] is under 50%.

As for `CCc1nnc(SC)n1N1C(=O)c2ccccc2C1=O`, the pIC50 in experiment [1], in experiment [2], in experiment [3] and in experiment [4] was under 3.70 each time. In addition, the inhibition of growth in experiment [5] was under 50%.

On to `Cc1ccc(C(=O)CSc2nnc(C)n2N2C(=O)c3ccccc3C2=O)cc1`, for which the pIC50 in experiment [1], in experiment [2], in experiment [3] and in experiment [4] was under 3.70 in each case. Further, the inhibition of growth in experiment [5] is at least 50%.

In the case of `CCc1nnc(SCC(=O)c2ccccc2)n1N1C(=O)c2ccccc2C1=O`, the pIC50 in experiment [1], in experiment [2], in experiment [3] and in experiment [4] was under 3.70 each time. In addition, the inhibition of growth in experiment [5] was under 50%.

In the case of `C#CCSc1nnc(CCC)n1N1C(=O)c2ccccc2C1=O`, the pIC50 in experiment [1], in experiment [2], in experiment [3] and in experiment [4] was under 3.70 in each case. Moreover, in experiment [5], the inhibition of growth is under 50%.

On to `CCCc1nnc(SCC(=O)c2ccc(C)cc2)n1N1C(=O)c2ccccc2C1=O`, for which the pIC50 in experiment [1], in experiment [2], in experiment [3] and in experiment [4] was under 3.70 throughout. Further, the inhibition of growth in experiment [5] was at least 80%.

As for `CCCc1nnc(SC)n1N1C(=O)c2ccccc2C1=O`, the pIC50 in experiment [1], in experiment [2], in experiment [3] and in experiment [4] was under 3.70 each time. Besides, in experiment [5], the inhibition of growth is under 50%.

On to `CCOC(=O)CSc1nnc(-c2cc(OC)c(OC)c(OC)c2)n1N1C(=O)c2ccccc2C1=O`, for which the pIC50 in experiment [1], in experiment [2], in experiment [3] and in experiment [4] was under 3.70 throughout. Further, in experiment [5], the inhibition of growth was under 50%.

With `C#CCSc1nnc(CC)n1N1C(=O)c2ccccc2C1=O`, the pIC50 in experiment [1], in experiment [2], in experiment [3] and in experiment [4] was under 3.70 throughout. The inhibition of growth in experiment [5] was at least 60%.

Turning to `COc1ccc(C(=O)CSc2nnc(-c3cc(OC)c(OC)c(OC)c3)n2N2C(=O)c3ccccc3C2=O)cc1`, the pIC50 was 4.54 in experiment [1], 4.52 in experiment [2], 4.48 in experiment [3] and 4.43 in experiment [4]. Further, the inhibition of growth in experiment [5] is under 50%.

With `CC(C)(C)C(=O)C(Oc1ccc(Cl)cc1)n1cncn1` (stereo not drawn) [TRIADIMEFON], the inhibition of growth in experiment [5] was at least 80%.

Turning to `C=CCSc1nnc(-c2cc(OC)c(OC)c(OC)c2)n1N1C(=O)c2ccccc2C1=O`, the pIC50 in experiment [1], in experiment [2], in experiment [3] and in experiment [4] was under 3.70 in each case. Also, the inhibition of growth in experiment [5] was at least 60%.

In the case of `COc1cc(-c2nnc(SCC(=O)c3ccc(Cl)cc3)n2N2C(=O)c3ccccc3C2=O)cc(OC)c1OC`, the pIC50 in experiment [1] was 4.66; in experiment [2], 5.04; in experiment [3], 4.68; in experiment [4], 4.57. Further, in experiment [5], the inhibition of growth is under 50%.

For the compound `C#CCSc1nnc(C)n1N1C(=O)c2ccccc2C1=O`, the pIC50 in experiment [1], in experiment [2], in experiment [3] and in experiment [4] was under 3.70 throughout. Moreover, the inhibition of growth in experiment [5] was at least 60%.

As to `COc1cc(-c2nnc(SCC(=O)c3ccc(Br)cc3)n2N2C(=O)c3ccccc3C2=O)cc(OC)c1OC`, the pIC50 in experiment [1] is 4.56; in experiment [2], 4.79; in experiment [3], 4.65; in experiment [4], 4.65. In addition, the inhibition of growth in experiment [5] was at least 60%.

As to `COc1cc(-c2nnc(SCC(=O)c3ccc(F)c(F)c3)n2N2C(=O)c3ccccc3C2=O)cc(OC)c1OC`, the pIC50 in experiment [1] was under 3.70; in experiment [2], under 3.70; in experiment [3] it was 3.79; in experiment [4] it was under 3.70. Further, in experiment [5], the inhibition of growth is under 50%.

In the case of `Cc1nnc(SCc2ccccc2Cl)n1N1C(=O)c2ccccc2C1=O`, the pIC50 in experiment [1], in experiment [2], in experiment [3] and in experiment [4] was under 3.70 throughout. For the same compound, the inhibition of growth in experiment [5] was at least 60%.

As for `CCc1nnc(SCC(=O)c2ccc(Cl)cc2)n1N1C(=O)c2ccccc2C1=O`, the pIC50 in experiment [1], in experiment [2], in experiment [3] and in experiment [4] was under 3.70 each time. In experiment [5], the inhibition of growth was under 50%.

`CCOC(=O)CSc1nnc(CC)n1N1C(=O)c2ccccc2C1=O`: the pIC50 in experiment [1], in experiment [2], in experiment [3] and in experiment [4] was under 3.70 in each case. Moreover, the inhibition of growth in experiment [5] is at least 50%.

Turning to `CCCc1nnc(SCC(=O)c2ccc(Cl)cc2)n1N1C(=O)c2ccccc2C1=O`, the pIC50 in experiment [1], in experiment [2], in experiment [3] and in experiment [4] was under 3.70 throughout. The inhibition of growth in experiment [5] was under 50%.

For `COc1cc(-c2nnc(SC)n2N2C(=O)c3ccccc3C2=O)cc(OC)c1OC`, the pIC50 in experiment [1], in experiment [2], in experiment [3] and in experiment [4] was under 3.70 in each case. For the same compound, the inhibition of growth in experiment [5] is at least 50%.

`CCCc1nnc(SCC(=O)c2ccccc2)n1N1C(=O)c2ccccc2C1=O`: the negative logarithm of the IC50 (pIC50) in experiment [1], in experiment [2], in experiment [3] and in experiment [4] was under 3.70 in each case. Further, in experiment [5], the inhibition of growth was under 50%.

`COc1cc(-c2nnc(SCC(=O)c3ccccc3C)n2N2C(=O)c3ccccc3C2=O)cc(OC)c1OC`: the pIC50 in experiment [1] is under 3.70; in experiment [2], 3.84; in experiment [3], under 3.70; in experiment [4] it was under 3.70. In experiment [5], the inhibition of growth was under 50%.

As to `COc1cc(-c2nnc(SCC(=O)c3ccc(F)cc3)n2N2C(=O)c3ccccc3C2=O)cc(OC)c1OC`, the pIC50 is under 3.70 in experiment [1], under 3.70 in experiment [2], under 3.70 in experiment [3] and 3.90 in experiment [4]. Further, the inhibition of growth in experiment [5] was under 50%.

For the compound `CCc1nnc(SCC(=O)c2ccc(C)cc2)n1N1C(=O)c2ccccc2C1=O`, the pIC50 in experiment [1], in experiment [2], in experiment [3] and in experiment [4] was under 3.70 in each case. Further, the inhibition of growth in experiment [5] is under 50%.

As to `CCCc1nnc(SCc2ccccc2)n1N1C(=O)c2ccccc2C1=O`, the pIC50 in experiment [1], in experiment [2], in experiment [3] and in experiment [4] was under 3.70 each time. Further, the inhibition of growth in experiment [5] was under 50%.

On to `COc1cc(-c2nnc(SCc3ccccc3Cl)n2N2C(=O)c3ccccc3C2=O)cc(OC)c1OC`, for which the pIC50 in experiment [1], in experiment [2], in experiment [3] and in experiment [4] was under 3.70 throughout. Also, the inhibition of growth in experiment [5] is under 50%.

Take `CCCc1nnc(SCc2ccccc2Cl)n1N1C(=O)c2ccccc2C1=O`: the pIC50 in experiment [1], in experiment [2], in experiment [3] and in experiment [4] was under 3.70 in each case. For the same compound, the inhibition of growth in experiment [5] was under 50%.
